The text below walks through data of ChEMBL document CHEMBL1152428 (Bioorg Med Chem, 2009).

Assay [1] addresses Glycogen synthase kinase-3 (Sus scrofa, UniProt B2LUN4+I6LNT8). The assay is described as follows: Inhibition of pig brain GSK3alpha/beta after 30 mins by scintillation counting.
Assay [2] in a line: Inhibition of Marthasterias glacialis CDK1/cyclin B after 30 mins by scintillation counting.
The target of assay [3] is Cyclin-dependent kinase 5/CDK5 activator 1 (Homo sapiens, UniProt Q00535). Description: Inhibition of GST-fused recombinant CDK5/p25 expressed in Escherichia coli after 30 mins by scintillation counting.
Sequence of Cyclin-dependent kinase 5/CDK5 activator 1 (Q00535 whole entry, the tested form may be a part): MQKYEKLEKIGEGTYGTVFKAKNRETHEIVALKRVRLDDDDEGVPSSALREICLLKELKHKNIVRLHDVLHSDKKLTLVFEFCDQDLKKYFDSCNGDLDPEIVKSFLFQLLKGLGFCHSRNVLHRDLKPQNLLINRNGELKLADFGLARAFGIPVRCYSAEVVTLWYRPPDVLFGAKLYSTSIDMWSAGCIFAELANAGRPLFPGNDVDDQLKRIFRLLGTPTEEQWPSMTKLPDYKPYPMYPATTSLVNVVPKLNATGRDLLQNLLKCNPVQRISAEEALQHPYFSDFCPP
Sequence of Cyclin-dependent kinase 5/CDK5 activator 1 (Q15078 whole entry, further chain, the tested form may be a part): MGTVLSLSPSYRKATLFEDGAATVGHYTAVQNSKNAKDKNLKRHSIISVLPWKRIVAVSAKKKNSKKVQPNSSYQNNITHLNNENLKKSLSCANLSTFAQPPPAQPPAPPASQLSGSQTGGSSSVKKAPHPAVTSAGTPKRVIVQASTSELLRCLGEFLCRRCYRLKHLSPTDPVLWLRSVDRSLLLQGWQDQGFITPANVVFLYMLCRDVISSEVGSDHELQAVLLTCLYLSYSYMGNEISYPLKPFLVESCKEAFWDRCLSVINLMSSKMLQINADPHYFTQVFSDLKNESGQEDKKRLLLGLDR
Another assay has as its system Saccharomyces cerevisiae. Description: Growth inhibition of drug-sensitized Saccharomyces cerevisiae YRP1 assessed as growth deffect. Type of assay: functional, organism-based. The method, boiled down:
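Growth defect of the drug-sensitized YRP1 strain (snq2Δ pdr5Δ erg6Δ) was scored on agar plates by halo assay.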

Assay [4] deals with Cyclin-dependent protein kinase PHO85 (Saccharomyces cerevisiae S288c) (UniProt P17157). The assay is described as follows: Inhibition of Saccharomyces cerevisiae YRP1 Pho85 assessed as induction of nuclear localization of GFP-tagged transcription factor Pho4 at 250 uM after 3 hrs by fluorescence microscopy. The method in brief: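 The drug-sensitized strain YRP1 (snq2Δ pdr5Δ erg6Δ) carried a Pho4-GFP plasmid. Cells were grown overnight without uracil, diluted to OD600 0.5 and treated with 250 µM drug, with methanol as vehicle. After 3 h, GFP localization was examined by fluorescence microscopy (excitation 455–495 nm).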
Sequence of Cyclin-dependent protein kinase PHO85 (Saccharomyces cerevisiae S288c) (P17157 whole entry): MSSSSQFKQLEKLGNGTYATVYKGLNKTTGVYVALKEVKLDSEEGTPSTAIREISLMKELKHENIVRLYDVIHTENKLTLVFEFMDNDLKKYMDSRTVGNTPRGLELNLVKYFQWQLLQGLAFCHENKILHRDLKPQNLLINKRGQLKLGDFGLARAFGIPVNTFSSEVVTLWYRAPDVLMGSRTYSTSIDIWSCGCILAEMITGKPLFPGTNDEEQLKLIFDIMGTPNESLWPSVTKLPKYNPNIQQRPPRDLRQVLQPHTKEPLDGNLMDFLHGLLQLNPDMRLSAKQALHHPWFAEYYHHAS

For assay [5], the target named is Cyclin-dependent kinase 1 (Saccharomyces cerevisiae S288c, UniProt P00546). The assay is described as follows: Inhibition of hemagglutininin-tagged Saccharomyces cerevisiae MNY629 Cdc28/Clb2. The method in brief: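 Cdc28/Clb2-HA was immunoprecipitated from strain MNY629 extracts with anti-HA and protein A/G agarose. Kinase reactions ran 30 min at 30 °C with histone H1, 15 µmol/l [γ-33P]ATP (stock) and varying drug concentrations in buffer C (25 mM MOPS pH 7.2, 15 mM MgCl2, 5 mM EGTA, 1 mM DTT, phosphatase inhibitors). Products were spotted on P81 paper, washed in 1% phosphoric acid and counted by scintillation. IC50 was taken from the dose–response curve.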
Sequence of Cyclin-dependent kinase 1 (P00546 whole entry): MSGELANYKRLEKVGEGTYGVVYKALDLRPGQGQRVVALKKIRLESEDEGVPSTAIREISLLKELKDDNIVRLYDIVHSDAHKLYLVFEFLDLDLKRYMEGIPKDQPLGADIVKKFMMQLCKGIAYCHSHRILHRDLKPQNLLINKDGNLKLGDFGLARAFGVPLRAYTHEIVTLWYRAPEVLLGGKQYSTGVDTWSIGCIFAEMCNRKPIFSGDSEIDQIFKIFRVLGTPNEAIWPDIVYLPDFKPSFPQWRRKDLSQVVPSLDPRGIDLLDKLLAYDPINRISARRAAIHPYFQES

Assay [6] in a line: Inhibition of histidine6-tagged Plasmodium falciparum recombinant GSK3 expressed in Escherichia coli by scintillation counting.
Assay [7] concerns the target Cyclin-dependent protein kinase PHO85 (Saccharomyces cerevisiae S288c) (UniProt P17157). Description: Binding affinity to Saccharomyces cerevisiae Pho85. The method in brief:
(§1)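 Budding yeast grown to OD600 ~2 were lysed under 2.5 kbar pressure in breaking buffer (25 mM Tris pH 7.4, 100 mM NaCl, 0.2% Triton X100, phosphatase and protease inhibitors) and clarified. The lysate was incubated with Sepharose matrices carrying linker-attached drug (3 µmol/ml resin), methyl control or ethanolamine-blocked beads. Bound proteins were eluted in Laemmli buffer and analysed by SDS–PAGE with silver staining or western blot.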

Assay [8] deals with Cyclin-dependent kinase 1 (Saccharomyces cerevisiae S288c) (UniProt P00546). Description: Binding affinity to Saccharomyces cerevisiae Cdc28. The method, boiled down: as §1
Sequence of Cyclin-dependent kinase 1 (Saccharomyces cerevisiae S288c) (P00546 2-298 limits assumed): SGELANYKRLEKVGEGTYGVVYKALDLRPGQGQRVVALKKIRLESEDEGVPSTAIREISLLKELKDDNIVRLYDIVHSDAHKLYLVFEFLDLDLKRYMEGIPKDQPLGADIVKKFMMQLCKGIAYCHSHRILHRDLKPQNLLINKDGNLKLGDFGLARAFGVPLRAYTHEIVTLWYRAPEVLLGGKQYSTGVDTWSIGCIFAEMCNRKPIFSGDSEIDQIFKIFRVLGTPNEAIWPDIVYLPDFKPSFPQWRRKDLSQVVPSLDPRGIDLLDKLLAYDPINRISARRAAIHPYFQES

Calls of active or inactive are those of the source. No cut-off for these calls is given here.

As for `CCCCc1c(-c2ccc(O)c(-c3cn(CCOCCOCCN)nn3)c2)n(C)c2nccnc12`, the 50% inhibitory concentration (IC50) in assay [1], in assay [2] and in [3] was over 10 µM in each case.

In the case of `CCCCc1c(-c2ccc(OCCOCCOCCN)cc2)n(C)c2nccnc12`, the IC50 was 45 µM in assay [1], 100 µM in assay [2] and 50 µM in [3].

Take `CCCCc1c(-c2ccc(OCCOCCOCCN)cc2)[nH]c2nccnc12`: the figures for the IC50 in assay [1], in assay [2] and in assay [3] were 0.34 µM, 0.23 µM and 0.66 µM, respectively.

Turning to `CCCCc1c(-c2ccc(O)c(-c3cn(CCOCCOCCN)nn3)c2)[nH]c2nccnc12`, the IC50 is 5.8 µM in assay [1], 6.7 µM in assay [2] and over 10 µM in assay [3].

Regarding `CCCCc1c(-c2ccc(O)cc2)[nH]c2nccnc12` [ALOISINE A], in the assay on Saccharomyces cerevisiae, the “growth inhibition (GI)” value was “inactive”. The outcome in assay [4] was Active. For the same compound, the concentration for half-maximal inhibition (IC50) came out at 0.65 µM in assay [1], 2.5 µM in [5] and 5.5 µM in [6].

In the case of `CCCCc1c(-c2ccc(O)cc2)n(C)c2nccnc12` [N-METHYL-ALOISINE A], the result in [7] and in assay [8] was inactive. Also, the IC50 in [1] was over 200 µM; in assay [2], 140 µM; in assay [5] it was over 33 µM; in assay [6] it was over 100 µM; in assay [3], 160 µM.

The term IC50 denotes the point on the concentration scale where inhibition reaches its midpoint.
